Test results: ChEMBL document CHEMBL4477243, “Discovery and SAR of a novel series of potent, CNS penetrant M4 PAMs based on a non-enolizable ketone core: Challenges in disposition” (Bioorg Med Chem Lett, 2016)
Calls of active or inactive are those of the source. The calls are words filed in the database; no cut-off is given here.

Columns and labels:
[1] = Drug level in cryopreserved rat hepatocytes treated with (3-amino-4,6-dimethylthieno[2,3-b]pyridin-2-yl)(pyridin-4-yl)methanone assessed as compound formation; type: ADME, cell-based, Hepatocyte
[2] = target: T1, Muscarinic acetylcholine receptor M4 (Rattus norvegicus, UniProt P08485); assay: Positive allosteric modulation activity at rat M4 receptor expressed in CHO cells co-expressing Gqi5 protein assessed as potentiation of EC20 acetyl choline-induced response by calcium mobilization assay; type: functional, cell-based
T1 sequence (P08485 whole entry): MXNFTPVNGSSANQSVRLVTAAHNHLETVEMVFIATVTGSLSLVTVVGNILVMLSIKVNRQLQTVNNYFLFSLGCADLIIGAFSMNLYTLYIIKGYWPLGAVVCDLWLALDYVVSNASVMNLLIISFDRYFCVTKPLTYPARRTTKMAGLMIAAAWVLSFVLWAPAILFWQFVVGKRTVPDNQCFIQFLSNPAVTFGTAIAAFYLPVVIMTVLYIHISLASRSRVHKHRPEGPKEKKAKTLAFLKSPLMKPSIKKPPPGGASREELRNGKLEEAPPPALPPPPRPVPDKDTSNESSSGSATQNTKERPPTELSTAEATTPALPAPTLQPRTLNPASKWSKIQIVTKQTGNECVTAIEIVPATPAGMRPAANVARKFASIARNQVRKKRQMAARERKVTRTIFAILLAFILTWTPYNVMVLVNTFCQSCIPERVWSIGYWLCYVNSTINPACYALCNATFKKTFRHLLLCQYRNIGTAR
Summary of the method: (§1)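 Calcium mobilization in CHO cells stably co-expressing human or rat M4 with the chimeric Gqi5 protein. Test compound given with a fixed EC20 concentration of acetylcholine. Potency reported as EC50; efficacy as % of the acetylcholine maximum. Means of three independent experiments, each in triplicate.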

[3] = Drug level in cryopreserved human hepatocytes treated with (3-amino-4,6-dimethylthieno[2,3-b]pyridin-2-yl)(pyridin-4-yl)methanone assessed as compound formation; type: ADME, cell-based, Hepatocyte
[4] = target: T2, Muscarinic acetylcholine receptor M4 (Homo sapiens, UniProt P08173); assay: Positive allosteric modulation activity at human M4 receptor expressed in CHO cells co-expressing Gqi5 protein assessed as potentiation of EC20 acetyl choline-induced response by calcium mobilization assay; type: functional, cell-based; summary of the method: as §1
T2 sequence (P08173 whole entry): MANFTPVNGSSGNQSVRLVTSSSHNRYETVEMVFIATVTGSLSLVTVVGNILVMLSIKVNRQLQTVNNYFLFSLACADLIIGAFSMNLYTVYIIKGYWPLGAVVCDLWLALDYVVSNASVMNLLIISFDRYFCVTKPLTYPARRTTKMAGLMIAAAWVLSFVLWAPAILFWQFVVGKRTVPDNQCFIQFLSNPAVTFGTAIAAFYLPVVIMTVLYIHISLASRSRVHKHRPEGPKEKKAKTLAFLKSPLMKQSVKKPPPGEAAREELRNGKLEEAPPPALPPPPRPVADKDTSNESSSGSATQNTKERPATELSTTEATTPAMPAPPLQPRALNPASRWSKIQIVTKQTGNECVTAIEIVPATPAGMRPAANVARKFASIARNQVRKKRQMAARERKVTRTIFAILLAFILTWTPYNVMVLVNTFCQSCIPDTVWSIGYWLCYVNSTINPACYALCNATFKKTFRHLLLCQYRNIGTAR

[5] = Fraction unbound in human plasma; type: ADME, cell-free
Summary of the method: (§2)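 Plasma protein binding, reported as fraction unbound in rat and human plasma. Single experiment (n=1) run in triplicate.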

[6] = Drug metabolism in cryopreserved rat hepatocytes assessed as secondary alcohol 18 formation; type: ADME, cell-based, Hepatocyte
[7] = Ratio of drug level in Sprague-Dawley rat brain to plasma at 0.2 to 0.25 mg/kg, iv administered as cassette dose measured 0.25 hrs post dose; type: ADME, organism-based; conditions: brain and plasma
Summary of the method: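 Male Sprague-Dawley rats (n=1) received an IV cassette dose of 0.20-0.25 mg/kg. Brain and plasma sampled 0.25 hr post-administration. Total brain:plasma partition coefficient (Kp) measured; unbound coefficient (Kp,uu) calculated.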

[8] = test system: Cytochrome P450; assay: Inhibition of Cytochrome P450 (unknown origin); type: ADME, protein assay; conditions: human
[9] = target: T3, Muscarinic acetylcholine receptor M4 (Rattus norvegicus) (UniProt P08485); assay: Positive allosteric modulation activity at rat M4 receptor expressed in CHO cells co-expressing Gqi5 protein assessed as potentiation of EC20 acetyl choline-induced response by calcium mobilization assay relative to acetylcholine; type: functional, cell-based; summary of the method: as §1
T3 sequence (whole entry): T1 sequence (P08485 whole entry)

[10] = target: T4, Cytochrome P450 1A2 (Homo sapiens, UniProt P05177); assay: Inhibition of CYP1A2 (unknown origin); type: ADME
T4 sequence (P05177 whole entry): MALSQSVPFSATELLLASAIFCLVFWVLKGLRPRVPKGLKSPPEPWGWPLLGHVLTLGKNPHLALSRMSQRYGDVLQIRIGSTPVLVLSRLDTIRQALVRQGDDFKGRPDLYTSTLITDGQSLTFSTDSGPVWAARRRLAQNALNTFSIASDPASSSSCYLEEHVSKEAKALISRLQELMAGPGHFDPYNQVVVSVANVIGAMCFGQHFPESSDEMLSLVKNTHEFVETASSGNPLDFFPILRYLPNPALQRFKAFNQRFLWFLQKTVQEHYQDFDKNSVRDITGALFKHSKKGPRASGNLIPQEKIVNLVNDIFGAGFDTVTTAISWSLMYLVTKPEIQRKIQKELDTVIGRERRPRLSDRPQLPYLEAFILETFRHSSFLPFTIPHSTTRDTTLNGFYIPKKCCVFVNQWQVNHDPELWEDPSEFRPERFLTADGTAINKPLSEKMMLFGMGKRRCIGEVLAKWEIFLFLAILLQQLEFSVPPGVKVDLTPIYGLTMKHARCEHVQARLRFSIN

[11] = Selectivity ratio of EC50 for rat M4 receptor expressed in CHO cells co-expressing Gqi5 protein to EC50 for human M4 receptor expressed in CHO cells co-expressing Gqi5 protein; type: cell-based
[12] = Drug metabolism in cryopreserved human hepatocytes assessed as secondary alcohol 18 formation; type: ADME, cell-based, Hepatocyte
[13] = Fraction unbound in rat plasma; type: ADME, cell-free; summary of the method: as §2
[14] = target: T5, Muscarinic acetylcholine receptor M4 (Homo sapiens) (UniProt P08173); assay: Positive allosteric modulation activity at human M4 receptor expressed in CHO cells co-expressing Gqi5 protein assessed as potentiation of EC20 acetyl choline-induced response by calcium mobilization assay relative to acetylcholine; type: functional, cell-based; summary of the method: as §1
T5 sequence (whole entry): T2 sequence (P08173 whole entry)

[15] = target: T6, Muscarinic acetylcholine receptor M5 (Homo sapiens) (UniProt P08912); assay: Positive allosteric modulation activity at human M5 receptor
T6 sequence (whole entry): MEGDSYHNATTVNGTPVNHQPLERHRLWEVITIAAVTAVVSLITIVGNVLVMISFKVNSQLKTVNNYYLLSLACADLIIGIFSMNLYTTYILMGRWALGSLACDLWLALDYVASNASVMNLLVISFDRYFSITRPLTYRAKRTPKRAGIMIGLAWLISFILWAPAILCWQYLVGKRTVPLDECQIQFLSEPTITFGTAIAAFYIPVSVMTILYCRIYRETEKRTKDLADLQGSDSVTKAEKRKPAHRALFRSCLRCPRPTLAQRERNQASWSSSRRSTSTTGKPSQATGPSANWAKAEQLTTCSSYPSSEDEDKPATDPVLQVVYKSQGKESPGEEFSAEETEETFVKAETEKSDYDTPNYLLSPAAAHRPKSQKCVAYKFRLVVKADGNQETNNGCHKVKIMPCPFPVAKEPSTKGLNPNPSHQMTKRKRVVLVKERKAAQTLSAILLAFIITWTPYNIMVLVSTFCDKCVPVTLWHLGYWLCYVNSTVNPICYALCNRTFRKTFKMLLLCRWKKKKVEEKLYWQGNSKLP

[16] = Intrinsic clearance in rat microsomes; type: ADME, Microsome
Summary of the method: (§3)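 Hepatic microsomal intrinsic clearance, from which predicted hepatic clearance was derived. Single experiment (n=1) run in triplicate.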

[17] = Intrinsic clearance in human microsomes; type: ADME, Microsome; summary of the method: as §3

| SMILES | Drug metabolism [1] | EC50 ([2]; read-out: EC50) [nM] | Drug metabolism [3] | EC50 ([4]; read-out: EC50) [nM] | fraction unbound [5] | Drug metabolism [6] | Kp at 0.25 h [7] | inhibition (INH) [8] | %max [9] [%] | inhibition (INH) [10] | Ratio EC50 [11] | Drug metabolism [12] | fraction unbound [13] | %max [14] [%] | EC50 ([2]; read-out: pEC50 (converted)) [nM] | Activity [15] | EC50 ([4]; read-out: pEC50 (converted)) [nM] | CLint scaled [16] [mL/min/kg] | CLint scaled [17] [mL/min/kg] |
| --- | --- | --- | --- | --- | --- | --- | --- | --- | --- | --- | --- | --- | --- | --- | --- | --- | --- | --- | --- |
| Cc1cc(C)c2c(N)c(C(O)c3ccncc3)sc2n1 (configuration not stated) | Metabolite_Detected | > 10000 | Metabolite_Detected | > 10000 |  |  |  |  |  |  |  |  |  |  |  |  |  |  |  |
| Cc1cc(C)c2c(N)c(C(=O)c3ccncc3)sc2n1 |  | 2240 |  | 589 | 0.005 to 0.18 | Metabolite_Detected | 0.83 to 6.95 | Not Active | 64 | Active | 4 to 7 | Metabolite_Detected | 0.005 to 0.18 | 71 |  |  |  |  |  |
| Cc1nc2sc(C(=O)c3ccccc3)c(N)c2c(C)c1C |  | 76 to 145 |  | 120 to 138 | 0.007 |  |  |  | 71 to 80.5 |  |  |  | 0.008 | 76 to 76.8 | 145 | inactive | 138 | 2070 | 429 |
